Converted amounts (≈) assume the structure as drawn. The source made the active and inactive calls. No cut-off for these calls is given here.
Assays:
Staphylococcus aureus [1] = assay: Antibacterial activity against cystic fibrosis isolate Staphylococcus aureus by CLSI method; assay type: functional
Staphylococcus aureus [2] = assay: Antibacterial activity against methicillin-resistant Staphylococcus aureus USA300 by CLSI method; assay type: functional
[3] = Growth inhibition of human K/VP.5 cells incubated for 48 hrs by NBTI cell counting analysis; assay type: functional; details: K562, 48 h
Topoisomerase IV = Topoisomerase IV (Staphylococcus aureus, UniProt P0C1S7+P0C1U9); assay: Inhibition of Staphylococcus aureus topoisomerase IV decatenation activity using kDNA as substrate by ethidium bromide/bromophenol blue staining based agarose gel electrophoresis analysis; assay type: protein-complex assay
DNA gyrase [4] = molecular target: DNA gyrase (Staphylococcus aureus, UniProt P0A0K8+P20831); assay: Inhibition of Staphylococcus aureus Gyrase supercoiling activity assessed as reduction in supercoiling pBR322 DNA by measuring relaxation by bromophenol blue staining based TAE gel method; assay type: protein-complex assay
Staphylococcus aureus [5] = assay: Antibacterial activity against Staphylococcus aureus harbouring GyrA D83N mutant by CLSI method; assay type: functional
K562 = assay: Growth inhibition of log-phase human K562 cells incubated for 48 hrs by NBTI cell counting analysis; assay type: functional, cell-based; details: Homo sapiens, K562, 48 h; read-out: IC50
Staphylococcus aureus [6] = assay: Antibacterial activity against Staphylococcus aureus ATCC 29213 by CLSI method; assay type: functional
Staphylococcus aureus [7] = assay: Antibacterial activity against Staphylococcus aureus 3527 by CLSI method; assay type: functional
[8] = Metabolic stability in CD1 mouse liver microsomes assessed as intrinsic clearance at 2 uM measured up to 120 mins by LC-MS/MS analysis; assay type: ADME, Microsome; details: 2 h
[9] = Metabolic stability in CD1 mouse liver microsomes assessed as half life at 2 uM measured up to 120 mins by LC-MS/MS analysis; assay type: ADME, Microsome
[10] = molecular target: T1, DNA gyrase (Staphylococcus aureus) (UniProt P0A0K8+P20831); assay: Inhibition of Staphylococcus aureus DNA Gyrase assessed as reduction in supercoiling pBR322 DNA by measuring induction of single strand breaks at 100 uM by ethidium bromide staining based agarose gel electrophoresis; assay type: protein-complex assay
[11] = molecular target: T1, DNA gyrase (Staphylococcus aureus); assay: Inhibition of Staphylococcus aureus DNA Gyrase assessed as reduction in supercoiling pBR322 DNA by measuring induction of double strand breaks at 200 uM by ethidium bromide staining based agarose gel electrophoresis; assay type: protein-complex assay
DNA gyrase [12] = molecular target: DNA gyrase (Staphylococcus aureus, UniProt P0A0K8+P20831, D83N); assay: Inhibition of Staphylococcus aureus DNA Gyrase D83N mutant assessed as reduction in supercoiling pBR322 DNA by measuring relaxation by bromophenol blue staining based TAE gel method
Bacillus anthracis = assay: Antibacterial activity against Bacillus anthracis by CLSI method; assay type: functional
Enterococcus sp. = assay: Antibacterial activity against Enterococcus sp. by CLSI method; assay type: functional
Staphylococcus aureus [13] = assay: Antibacterial activity against Staphylococcus aureus by CLSI method; assay type: functional
In short: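 MICs were determined by broth microdilution per CLSI guidelines, in triplicate at minimum. Strains were S. aureus ATCC 29213, MRSA USA300 and a cystic fibrosis respiratory isolate, and ranges are given where seen.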

Streptococcus pneumoniae = assay: Antibacterial activity against Streptococcus pneumoniae by CLSI method; assay type: functional
Acinetobacter baumannii = assay: Antibacterial activity against Acinetobacter baumannii by CLSI method; assay type: functional
[14] = molecular target: Voltage-gated inwardly rectifying potassium channel KCNH2 (Homo sapiens, UniProt Q12809); assay: Inhibition of human ERG
Voltage-gated inwardly rectifying potassium channel KCNH2, sequence (Q12809 whole entry): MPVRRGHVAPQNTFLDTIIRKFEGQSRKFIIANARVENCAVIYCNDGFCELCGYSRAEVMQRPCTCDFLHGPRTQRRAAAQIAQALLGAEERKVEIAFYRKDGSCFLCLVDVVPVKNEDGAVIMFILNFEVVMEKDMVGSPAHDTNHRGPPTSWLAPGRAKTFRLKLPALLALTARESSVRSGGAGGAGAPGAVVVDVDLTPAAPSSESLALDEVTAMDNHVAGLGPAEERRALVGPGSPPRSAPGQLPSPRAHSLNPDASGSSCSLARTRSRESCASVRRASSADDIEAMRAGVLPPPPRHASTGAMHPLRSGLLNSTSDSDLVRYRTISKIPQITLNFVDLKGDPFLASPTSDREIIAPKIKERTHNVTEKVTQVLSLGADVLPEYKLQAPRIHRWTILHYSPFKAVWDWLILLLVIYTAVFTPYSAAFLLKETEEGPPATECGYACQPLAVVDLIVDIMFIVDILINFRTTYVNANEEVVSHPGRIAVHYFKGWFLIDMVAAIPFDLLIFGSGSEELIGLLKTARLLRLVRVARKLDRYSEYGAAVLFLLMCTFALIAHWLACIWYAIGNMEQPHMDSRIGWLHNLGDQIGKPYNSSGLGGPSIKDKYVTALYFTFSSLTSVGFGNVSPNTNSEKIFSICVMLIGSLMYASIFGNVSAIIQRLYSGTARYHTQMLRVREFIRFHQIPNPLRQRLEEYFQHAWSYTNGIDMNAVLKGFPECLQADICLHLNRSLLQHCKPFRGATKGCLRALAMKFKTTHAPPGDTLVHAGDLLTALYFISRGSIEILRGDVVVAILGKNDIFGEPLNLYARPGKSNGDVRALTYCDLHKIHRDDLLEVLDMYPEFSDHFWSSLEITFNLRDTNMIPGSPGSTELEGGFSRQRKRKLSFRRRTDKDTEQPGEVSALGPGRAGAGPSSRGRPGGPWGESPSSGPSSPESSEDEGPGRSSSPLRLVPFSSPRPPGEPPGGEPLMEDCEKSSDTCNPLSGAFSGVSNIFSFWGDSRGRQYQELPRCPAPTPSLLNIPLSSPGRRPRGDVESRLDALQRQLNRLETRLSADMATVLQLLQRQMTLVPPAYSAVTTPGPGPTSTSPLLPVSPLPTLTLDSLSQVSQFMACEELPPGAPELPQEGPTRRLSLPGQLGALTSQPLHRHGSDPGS
In short: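 hERG channel inhibition was measured on the IonWorks Barracuda automated patch system. IC50 came from eight-point concentration–response curves with four replicates per concentration.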

| Structure (SMILES) | MIC (Staphylococcus aureus [1]) | MIC (Staphylococcus aureus [2]) | IC50 [3] | IC50 (Topoisomerase IV) | IC50 (DNA gyrase [4]) | MIC (Staphylococcus aureus [5]) | MIC (Staphylococcus aureus [6]) | MIC (Staphylococcus aureus [7]) | also measured |
| --- | --- | --- | --- | --- | --- | --- | --- | --- | --- |
| COc1ccc2ncc(F)c(C(O)C[C@H]3OC[C@H](NCc4ccc5c(n4)NC(=O)CS5)CO3)c2c1 (mixture of isomers) | 0.5 µg/mL (≈ 0.999 µM) | 0.25 µg/mL (≈ 0.499 µM) | > 50000 nM | 1500 nM | 330 nM | 4 µg/mL (≈ 7.99 µM) | 0.25 µg/mL (≈ 0.499 µM) | ≤ 0.25 µg/mL | IC50 (K562): 56000 nM |
| COc1ccc2nccc(CCN3CCC(NCc4ccc5c(c4)OCCO5)CC3)c2c1 |  |  |  |  |  |  |  |  | intrinsic clearance (CLint) [8]: 1940 µL/min/mg; half-life at 2 µM [9]: 2.81 min |
| O=C(O)c1cn(C2CC2)c2cc(N3CCNCC3)c(F)cc2c1=O |  |  |  |  |  |  |  |  | Activity [10]: Active; Activity [11]: Active |
| COc1ccc2ncc(F)c(C[C@H](O)[C@H]3OC[C@H](NCc4ccc5c(c4)OCCO5)CO3)c2n1 | 0.125 µg/mL (≈ 0.265 µM) | 0.125 µg/mL (≈ 0.265 µM) | 30500 nM | 380 nM | 60 nM | 4 µg/mL (≈ 8.48 µM) | 0.125 µg/mL (≈ 0.265 µM) | 0.125 µg/mL (≈ 0.265 µM) | IC50 (DNA gyrase [12]): 2700 nM; MIC50 (Bacillus anthracis): 1 µg/mL (≈ 2.12 µM); MIC90 (Bacillus anthracis): 4 µg/mL (≈ 8.48 µM); MIC50 (Enterococcus sp.): 0.06 µg/mL (≈ 0.127 µM); MIC50 (Staphylococcus aureus [13]): 0.06 µg/mL (≈ 0.127 µM); MIC50 (Streptococcus pneumoniae): 0.5 µg/mL (≈ 1.06 µM); MIC50 (Acinetobacter baumannii): 16 µg/mL (≈ 33.9 µM) |
| COc1ccc2ncc(F)c(C[C@H](O)[C@H]3OC[C@H](NCc4cc5c(cn4)OCCO5)CO3)c2n1 | 0.125 µg/mL (≈ 0.265 µM) | ≤ 0.25 µg/mL | 145000 nM | 1300 nM | 39 nM | 4 µg/mL (≈ 8.47 µM) | 0.125 µg/mL (≈ 0.265 µM) | 0.25 µg/mL (≈ 0.529 µM) | IC50 (DNA gyrase [12]): 13000 nM; MIC50 (Bacillus anthracis): 2 µg/mL (≈ 4.23 µM); MIC90 (Bacillus anthracis): 8 µg/mL (≈ 16.9 µM); MIC50 (Enterococcus sp.): 0.12 µg/mL (≈ 0.254 µM); MIC50 (Staphylococcus aureus [13]): 0.25 µg/mL (≈ 0.529 µM); MIC50 (Streptococcus pneumoniae): 0.5 µg/mL (≈ 1.06 µM); MIC50 (Acinetobacter baumannii): 64 µg/mL (≈ 135 µM) |
| COc1ccc2ncc(F)c(CC[C@H]3OC[C@H](NCc4ccc5c(c4)OCCO5)CO3)c2n1 |  |  |  |  |  |  |  |  | intrinsic clearance (CLint) [8]: 2240 µL/min/mg; IC50 [14]: 23000 nM; half-life at 2 µM [9]: 2.43 min |
| COc1ccc2ncc(F)c(C(O)C[C@H]3OC[C@H](NCc4ccc5c(n4)NC(=O)CS5)CO3)c2n1 (mixture of isomers) | 0.25 µg/mL (≈ 0.498 µM) | 0.125 µg/mL (≈ 0.249 µM) | > 50000 nM | 2800 nM | 54 nM | 2 µg/mL (≈ 3.99 µM) | ≤ 0.25 µg/mL | ≤ 0.25 µg/mL | IC50 (K562): 52100 nM |

From ChEMBL document CHEMBL4837261, “Optimization of TopoIV Potency, ADMET Properties, and hERG Inhibition of 5-Amino-1,3-dioxane-Linked Novel Bacterial Topoisomerase Inhibitors: Identification of a Lead with In Vivo Efficacy against MRSA” (J Med Chem, 2021)
